Results reported in ChEMBL document CHEMBL4715684, “Computer-aided discovery of phenylpyrazole based amides as potent S6K1 inhibitors” (RSC Med Chem, 2020).

How the values were obtained:
[1] = molecular target: Ribosomal protein S6 kinase beta-1 (Homo sapiens, UniProt P23443); experiment: Inhibition of human S6K1 using KKRNRTLTK peptide substrate by radiometric assay
[2] = Half life in Sprague-Dawley rat at 1 mg/kg, iv measured upto 8 hrs by LC/MS/MS analysis; format: ADME, organism-based; conditions: in vivo
Procedure, shortened: (§1)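 Sprague Dawley rats were dosed with compound in a generic formulation at 1 mg mL-1, either 1 mg kg-1 iv into the femoral vein or 2 mg kg-1 by oral gavage. Blood was drawn at 5, 15, 30 min and 1, 2, 4, 6, 8 h into EDTA, and plasma was obtained by centrifugation. Plasma was precipitated with acetonitrile containing internal standard, then analysed by C18 LC-MS/MS (positive MRM) against internal-standard peak areas. Data were fitted with an IV bolus model.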

[3] = Volume of distribution in Sprague-Dawley rat at 1 mg/kg, iv measured upto 8 hrs by LC/MS/MS analysis; format: ADME, organism-based; conditions: in vivo; procedure, shortened: as §1
[4] = Clearance in Sprague-Dawley rat at 1 mg/kg, iv measured upto 8 hrs by LC/MS/MS analysis; format: ADME, organism-based; conditions: in vivo; procedure, shortened: as §1
[5] = AUC in Sprague-Dawley rat at 1 mg/kg, iv measured upto 8 hrs by LC/MS/MS analysis; format: ADME, organism-based; design: route intravenous, dose 1 mg/kg, time <=8; conditions: in vivo; procedure, shortened: as §1
[6] = Cmax in Sprague-Dawley rat at 2 mg/kg, po measured upto 8 hrs by LC/MS/MS analysis; format: ADME, organism-based; design: route oral, dose 2 mg/kg, time <=8; conditions: in vivo; procedure, shortened: as §1
[7] = Oral bioavailability in Sprague-Dawley rat at 2 mg/kg measured upto 8 hrs by LC/MS/MS analysis; format: ADME, organism-based; conditions: in vivo; procedure, shortened: as §1
[8] = Metabolic stability in human liver microsomes assessed as half life; format: ADME, Microsome
Procedure, shortened: (§2)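 Half-life in human or rat liver microsomes, reported as the mean of three experiments with errors within 30% of the mean.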

[9] = Metabolic stability in rat liver microsomes assessed as half life; format: ADME, Microsome; procedure, shortened: as §2
CYP1A2 = molecular target: T1, CYP1A2 (Homo sapiens, UniProt P05177); experiment: Inhibition of human CYP1A2 using phenacetin as substrate at 10 uM by cocktail inhibition assay; format: ADME; conditions: probe phenacetin
T1 sequence (P05177 whole entry): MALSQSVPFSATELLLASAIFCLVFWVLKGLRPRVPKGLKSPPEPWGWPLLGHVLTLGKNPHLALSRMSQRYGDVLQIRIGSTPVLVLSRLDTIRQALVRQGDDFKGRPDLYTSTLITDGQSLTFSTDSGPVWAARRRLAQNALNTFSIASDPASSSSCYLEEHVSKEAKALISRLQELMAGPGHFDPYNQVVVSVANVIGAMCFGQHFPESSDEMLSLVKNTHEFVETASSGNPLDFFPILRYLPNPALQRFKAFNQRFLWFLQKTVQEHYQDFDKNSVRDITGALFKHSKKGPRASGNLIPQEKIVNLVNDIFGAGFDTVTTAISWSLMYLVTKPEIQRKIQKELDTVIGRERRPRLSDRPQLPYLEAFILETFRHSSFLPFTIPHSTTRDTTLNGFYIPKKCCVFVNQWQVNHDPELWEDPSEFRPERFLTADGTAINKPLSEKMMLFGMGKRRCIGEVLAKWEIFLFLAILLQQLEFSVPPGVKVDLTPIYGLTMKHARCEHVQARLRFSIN
Procedure, shortened: (§3)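 Cocktail P450 assay measuring marker metabolism with and without 10 µM test compound: CYP1A2 phenacetin […] to acetaminophen, CYP2C9 tolbutamide to hydroxytolbutamide, CYP2D6 bufuralol to […], CYP3A4 midazolam to 1'-hydroxymidazolam. Each substrate was at about its Km. Isoform-specific inhibitors were run as system controls. Values are means of three experiments, with errors within 30% of the mean.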

CYP2C9 = CYP2C9 (Homo sapiens, UniProt P11712); experiment: Inhibition of human CYP2C9 using tolubutamide as substrate at 10 uM by cocktail inhibition assay; format: ADME; conditions: probe tolubutamide; procedure, shortened: as §3
CYP2D6 = CYP2D6 (Homo sapiens, UniProt P10635); experiment: Inhibition of human CYP2D6 using bufuralol as substrate at 10 uM by cocktail inhibition assay; format: ADME; conditions: probe bufuralol; procedure, shortened: as §3
CYP3A4 = CYP3A4 (Homo sapiens, UniProt P08684); experiment: Inhibition of human CYP3A4 using midazolam as substrate at 10 uM by cocktail inhibition assay; format: ADME; conditions: probe midazolam; procedure, shortened: as §3
Sequence of CYP3A4 (P08684 whole entry): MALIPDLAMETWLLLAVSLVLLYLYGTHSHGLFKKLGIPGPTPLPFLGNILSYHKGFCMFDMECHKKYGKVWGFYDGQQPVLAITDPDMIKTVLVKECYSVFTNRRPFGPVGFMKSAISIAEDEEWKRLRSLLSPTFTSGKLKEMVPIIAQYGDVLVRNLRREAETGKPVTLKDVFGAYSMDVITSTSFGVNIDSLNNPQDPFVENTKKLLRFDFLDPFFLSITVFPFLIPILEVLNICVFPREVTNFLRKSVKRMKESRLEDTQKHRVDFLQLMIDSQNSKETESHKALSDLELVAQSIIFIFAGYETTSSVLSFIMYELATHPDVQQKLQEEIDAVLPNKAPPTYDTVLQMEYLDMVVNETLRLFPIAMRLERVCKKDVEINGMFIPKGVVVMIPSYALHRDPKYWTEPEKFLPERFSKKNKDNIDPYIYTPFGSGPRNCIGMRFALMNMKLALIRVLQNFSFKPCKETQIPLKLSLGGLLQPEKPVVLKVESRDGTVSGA

Sequence of Ribosomal protein S6 kinase beta-1 (P23443 whole entry): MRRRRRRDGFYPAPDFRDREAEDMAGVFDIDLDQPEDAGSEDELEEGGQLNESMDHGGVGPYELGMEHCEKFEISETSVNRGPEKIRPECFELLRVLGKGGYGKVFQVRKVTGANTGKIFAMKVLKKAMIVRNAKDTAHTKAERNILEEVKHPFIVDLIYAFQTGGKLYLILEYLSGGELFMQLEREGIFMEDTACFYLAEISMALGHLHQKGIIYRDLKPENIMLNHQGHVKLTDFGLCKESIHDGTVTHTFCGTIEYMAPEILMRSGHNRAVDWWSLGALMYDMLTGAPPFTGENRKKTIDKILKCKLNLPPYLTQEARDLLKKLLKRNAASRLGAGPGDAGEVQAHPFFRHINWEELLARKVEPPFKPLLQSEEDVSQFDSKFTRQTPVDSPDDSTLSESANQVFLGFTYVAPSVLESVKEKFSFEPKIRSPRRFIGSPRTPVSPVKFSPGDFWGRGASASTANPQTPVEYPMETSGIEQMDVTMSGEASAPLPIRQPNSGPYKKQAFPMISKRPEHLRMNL
Sequence of CYP2C9 (P11712 whole entry): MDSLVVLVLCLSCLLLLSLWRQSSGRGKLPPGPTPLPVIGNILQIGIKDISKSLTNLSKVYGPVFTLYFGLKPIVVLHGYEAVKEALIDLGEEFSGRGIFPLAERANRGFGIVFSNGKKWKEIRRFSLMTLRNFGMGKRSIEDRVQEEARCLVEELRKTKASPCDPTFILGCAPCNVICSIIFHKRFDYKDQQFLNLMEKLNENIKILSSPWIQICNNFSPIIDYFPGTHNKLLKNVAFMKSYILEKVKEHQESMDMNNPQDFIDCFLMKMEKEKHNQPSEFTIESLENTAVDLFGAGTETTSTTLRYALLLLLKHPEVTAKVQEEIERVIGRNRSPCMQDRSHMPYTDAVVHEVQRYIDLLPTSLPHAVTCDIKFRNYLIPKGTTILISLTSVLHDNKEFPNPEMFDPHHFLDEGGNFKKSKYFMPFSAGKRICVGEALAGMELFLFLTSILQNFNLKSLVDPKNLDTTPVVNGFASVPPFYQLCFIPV
Sequence of CYP2D6 (P10635 whole entry): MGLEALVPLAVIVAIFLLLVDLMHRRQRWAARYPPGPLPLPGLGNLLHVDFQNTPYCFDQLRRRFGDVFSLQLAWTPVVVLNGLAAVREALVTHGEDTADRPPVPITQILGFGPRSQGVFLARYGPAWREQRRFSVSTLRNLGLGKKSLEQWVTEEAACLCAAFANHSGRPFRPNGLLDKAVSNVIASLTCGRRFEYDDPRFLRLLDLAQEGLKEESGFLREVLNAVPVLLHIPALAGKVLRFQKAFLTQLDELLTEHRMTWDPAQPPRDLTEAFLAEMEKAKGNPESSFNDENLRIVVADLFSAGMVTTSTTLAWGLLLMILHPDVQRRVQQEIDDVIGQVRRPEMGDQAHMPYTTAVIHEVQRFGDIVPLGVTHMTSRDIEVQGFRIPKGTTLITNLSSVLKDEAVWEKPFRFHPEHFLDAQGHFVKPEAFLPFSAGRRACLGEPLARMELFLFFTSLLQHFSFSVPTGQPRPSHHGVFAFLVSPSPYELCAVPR

SMILES: O=C(Nc1ccc(-c2cn[nH]c2)cc1F)C1COc2ccccc2O1 (stereo not drawn)
- IC50 [1]: 179 nM

SMILES: COc1ccc2c(c1)CC(C(=O)Nc1cc(F)c(-c3cn[nH]c3)c(F)c1)CO2 (stereo not drawn)
- half-life [2]: 28.2 min
- Vd [3]: 0.7 L/kg
- clearance [4]: 28 mL/min/kg
- IC50 [1]: 56.7 nM
- AUC at 8 h [5]: 1.6 µM·h
- Cmax [6]: 670 nM
- bioavailability [7]: 25%
- half-life [8]: 23 min
- half-life [9]: 17 min
- inhibition at 10 µM (CYP1A2): 42%
- inhibition at 10 µM (CYP2C9): 63%
- inhibition at 10 µM (CYP2D6): 40%
- inhibition at 10 µM (CYP3A4): 38%

SMILES: O=C(Nc1cc(F)c(-c2cn[nH]c2)c(F)c1)C1COc2ccccc2C1 (stereo not drawn)
- Vd [3]: 0.8 L/kg
- AUC at 8 h [5]: 1.5 µM·h
- Cmax [6]: 600 nM
- bioavailability [7]: 23%
